Laboratory results reported in ChEMBL document CHEMBL1138932, “Synthesis and anti-hepatitis B virus activity of novel benzimidazole derivatives” (J Med Chem, 2006).
Active and inactive are the calls of the source. No cut-off for these calls is given here.

Key:
[1] = test system: HepG2; assay: Selectivity index, CC50 for HepG2.2.15 cells/IC50 for HBV; assay type: functional
Outline: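 Ratio CC50/IC50. CC50 is the concentration giving 50% extinction of HepG 2.2.15 cells. IC50 is the concentration giving 50% inhibition of cytoplasmic HBV-DNA synthesis.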

[2] = test system: Hepatitis B virus; assay: Inhibition of HBV DNA replication; assay type: functional, organism-based
Outline: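 Antiviral assay in HepG 2.2.15 cells; read-out is cytoplasmic HBV-DNA synthesis. IC50 is the concentration giving 50% inhibition of HBV DNA synthesis.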

[3] = test system: HepG2; assay: Cytotoxicity against HepG2.2.15 cells; assay type: functional; conditions: Homo sapiens
Outline: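 HepG 2.2.15 cells exposed to compound; CC50 taken as the concentration required for 50% extinction of the cells.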

Row | Compound | IC50 [2] | Selectivity index [1] | CC50 [3] | Activity [2]
1 | Cc1ccc(S(=O)(=O)n2c(CCN3C(=O)c4ccccc4C3=O)nc3cc(Cl)c(Cl)cc32)cc1 | 2.9 µM | 299 | 867 µM | –
2 | Cc1ccc(Cn2c(CCN)nc3cc(Cl)c(Cl)cc32)cc1 | 1.4 µM | 3 | 4 µM | –
3 | O=C1c2ccccc2C(=O)N1CCc1nc2ccccc2n1S(=O)(=O)c1cccc(C(F)(F)F)c1 | 30.4 µM | 0.3 | 10 µM | –
4 | O=C1c2ccccc2C(=O)N1CCc1nc2cc(Cl)c(Cl)cc2[nH]1 | 300 µM | 1 | 330 µM | –
5 | O=C1c2ccccc2C(=O)N1CCc1nc2cc(F)c(F)cc2n1S(=O)(=O)c1ccccc1[N+](=O)[O-] | 0.64 µM | 120 | 77 µM | –
6 | CCCc1nc2cc(Cl)c(Cl)cc2n1C | 3.9 µM | 6 | 24.6 µM | –
7 | Cc1ccc(S(=O)(=O)n2c(CCN3C(=O)c4ccccc4C3=O)nc3ccccc32)cc1 | 2.2 µM | 75 | 164 µM | –
8 | Cn1c(CCc2ccccc2)nc2cc(Cl)c(Cl)cc21 | – | – | 15.3 µM | inactive
9 | Cn1c(CCC2CCCO2)nc2cc(Cl)c(Cl)cc21 (centres undefined) | 10.3 µM | 5 | 56 µM | –
10 | Nc1ncnc2c1ncn2CCOCP(=O)(O)O [ADEFOVIR] | 1.3 µM | 156 | 203 µM | –
11 | CS(=O)(=O)n1c(CCN2C(=O)c3ccccc3C2=O)nc2cc(Cl)c(Cl)cc21 | – | – | 175 µM | inactive
12 | O=C1c2ccccc2C(=O)N1CCc1nc2cc(F)c(F)cc2n1S(=O)(=O)c1cccc([N+](=O)[O-])c1 | 0.14 µM | 71 | 10 µM | –
13 | O=C1c2ccccc2C(=O)N1CCc1nc2ccccc2n1S(=O)(=O)c1ccccc1 | 2.2 µM | 13 | 28 µM | –
14 | Cn1c(CCc2ccco2)nc2cc(Cl)c(Cl)cc21 | – | – | 5.9 µM | inactive
15 | Cn1c(CCc2cccs2)nc2cc(Cl)c(Cl)cc21 | – | – | 16 µM | inactive
16 | Cc1ccc(S(=O)(=O)n2c(CN3C(=O)c4ccccc4C3=O)nc3cc(Cl)c(Cl)cc32)cc1 | 0.5 µM | 180 | 90 µM | –
17 | Cc1ccc(S(=O)(=O)n2c(N3C(=O)c4ccccc4C3=O)nc3cc(Cl)c(Cl)cc32)cc1 | 19.4 µM | 6 | 122 µM | –
18 | Cc1ccc(S(=O)(=O)n2c(CCN3C(=O)c4ccccc4C3=O)nc3cc(F)c(F)cc32)cc1 | 1.2 µM | 26 | 31 µM | –
19 | O=C1c2ccccc2C(=O)N1CCc1nc2cc(F)c(F)cc2n1S(=O)(=O)c1ccc(C(F)(F)F)cc1 | 3.2 µM | 3 | 11 µM | –

More lines, main results first:

Row | IC50 [2] | Compound | Selectivity index [1] | CC50 [3] | Activity [2]
20 | 0.68 µM | Cc1ccc(S(=O)(=O)n2c(CCN3C(=O)C=CC3=O)nc3cc(Cl)c(Cl)cc32)cc1 | 49 | 33 µM | –
21 | 53.2 µM | Cc1ccc(C(=O)n2c(CCN3C(=O)c4ccccc4C3=O)nc3cc(Cl)c(Cl)cc32)cc1 | >19 | > 1000 µM | –
22 | 0.9 µM | Cn1c(CCN2C(=O)c3ccccc3C2=O)nc2cc(Cl)c(Cl)cc21 | >1111 | > 1000 µM | –
23 | 0.38 µM | Nc1ccn([C@@H]2CS[C@H](CO)O2)c(=O)n1 [LAMIVUDINE] | >2632 | > 1000 µM | –
24 | 50.2 µM | O=C1c2ccccc2C(=O)N1CCc1nc2cc(Cl)c(Cl)cc2n1S(=O)(=O)c1ccc([N+](=O)[O-])cc1 | 4 | 181 µM | –
25 | 18.5 µM | Cn1c(CCC2CCCCC2)nc2cc(Cl)c(Cl)cc21 | >27 | > 500 µM | –
26 | 4.6 µM | Cn1c(CCc2ccncc2)nc2cc(Cl)c(Cl)cc21 | 8 | 35.8 µM | –
27 | 0.34 µM | Cc1ccc(S(=O)(=O)n2c(CCCN3C(=O)c4ccccc4C3=O)nc3cc(Cl)c(Cl)cc32)cc1 | 38 | 13 µM | –
28 | 7.2 µM | COc1ccc(S(=O)(=O)n2c(CCN3C(=O)c4ccccc4C3=O)nc3cc(Cl)c(Cl)cc32)cc1 | 26 | 189 µM | –
29 | 0.7 µM | CC(C)c1ccc(S(=O)(=O)n2c(CCN3C(=O)c4ccccc4C3=O)nc3cc(Cl)c(Cl)cc32)cc1 | 24 | 17 µM | –
30 | 3.4 µM | Cc1ccc(S(=O)(=O)n2c(CCN3Cc4ccccc4C3=O)nc3cc(Cl)c(Cl)cc32)cc1 | 7 | 23 µM | –
31 | 0.7 µM | Cc1ccc(Cn2c(CCN3C(=O)c4ccccc4C3=O)nc3cc(Cl)c(Cl)cc32)cc1 | >714 | > 500 µM | –
